Article PMC3472128 (Structure (London, England : 1993), 2012)
“Also recorded” adds a separate entry of the source.

What was measured:
YAP WW1-WW2 pair = YAP WW1-WW2 pair (Homo sapiens, UniProt P46937); assay: ITC, YAP WW1-WW2 pair; type: binding
Smurf1 WW2 [1] = target: T1, Smurf1 WW2 (Homo sapiens, UniProt Q9HCE7); assay: IM-MS, Smurf1 WW2 dimer population; type: binding
Summary of the method: (§1)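 Traveling-wave ion mobility–mass spectrometry was run on the recombinant Smurf WW protein mixed with the Smad7 peptide. Monomer, dimer and trimer species carrying zero to three ligands were assigned by specific ionisation mass and characteristic drift time.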

Smurf1 WW1-WW2 Gln249Glu = assay: ITC, Smad7 peptide vs Smurf1 WW1-WW2 Gln249Glu; type: binding, human
[2] = target: four independent Nedd4L WW domains; assay: ITC, Smad7 peptide vs independent Nedd4L WW domains; type: binding, human; details: each of the four independent WW domains, values shown in Figure 1B only
Smurf1 WW1-WW2 Arg243Glu = assay: ITC, Smad7 peptide vs Smurf1 WW1-WW2 Arg243Glu; type: binding, human
Smurf1 WW1 [3] = assay: IM-MS, Smurf1 WW1 dimer population; type: binding, human
Summary of the method: as §1

[4] = target: Nedd4L WW2 domain Arg380Glu (Homo sapiens, UniProt Q96PU5, R400E); assay: ITC, Smad7 peptide vs Nedd4L WW2 Arg380Glu; type: binding
[5] = tested on: three possible Nedd4L WW-WW pairs; assay: ITC, Smad7 peptide vs Nedd4L WW-WW pairs; type: binding, human
[6] = tested on: Nedd4L WW2-WW3 mutant constructs (bind only one PY site); assay: ITC, Smad7 peptide vs Nedd4L WW2-WW3 mutant constructs; type: binding, human; details: two WW2-WW3 mutant constructs that bind only one PY site
Smurf1 WW1 [7] = assay: ITC, Smad7 peptide vs Smurf1 WW1; type: binding, human
Smurf2 WW2-WW3 [8] = target: T2, Smurf2 WW2-WW3 (Homo sapiens, UniProt Q9HAU4); assay: IM-MS, complexes of Smurf2 WW2-WW3 with Smad7 peptide; type: binding; details: protein concentrations used in ITC (30–50 μM)
[9] = target: Nedd4L WW2 domain Lys378Glu (Homo sapiens, UniProt Q96PU5, K398E); assay: ITC, Smad7 peptide vs Nedd4L WW2 Lys378Glu; type: binding
[10] = tested on: Smurf1 WW1-WW2 Gln247 and Gln249 to Glu; assay: ITC, Smad7 peptide vs Smurf1 WW1-WW2 Gln247 and Gln249 to Glu; type: binding, human
Smurf1 WW1-WW2 [11] = target: T3, Smurf1 WW1-WW2 (Homo sapiens, UniProt Q9HCE7); assay: ITC, Smad7 peptide vs Smurf1 WW1-WW2 pair; type: binding
T3 sequence (Q9HCE7 233-314 isoform Q9HCE7-2): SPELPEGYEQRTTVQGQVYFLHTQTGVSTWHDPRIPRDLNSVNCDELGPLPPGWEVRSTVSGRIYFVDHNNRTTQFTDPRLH
Summary of the method: (§2)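 Nano ITC was run at 5, 15 and 25 °C, in Tris and in ammonium acetate at pH 7. Kd and stoichiometry come from fits. Each run was done at least three times with two protein expression batches.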

YAP WW2 = assay: ITC, Smad7 peptide vs YAP WW2; type: binding, human; details: 15°C, weaker than YAP WW1
Smurf2 WW2 = assay: ITC, Smad7 peptide vs Smurf2 WW2; type: binding, human
Nedd4L WW domains = assay: ITC, preferred Nedd4L WW domain for Smad7 peptide; type: binding, human
Smurf2 = assay: NMR, Smad7 peptide binding to Smurf2; design: species or system human; details: triple resonance NMR; 285 K/298 K
Smurf1 WW2 [12] = target: T1, Smurf1 WW2; assay: ITC, Smad7 peptide vs Smurf1 WW2; type: binding
YAP WW1 domain = YAP WW1 domain (Homo sapiens, UniProt P46937); assay: ITC, Smad7 peptide vs YAP WW1; type: binding
Smurf1 WW1-WW2 Arg243Ala = assay: ITC, Smad7 peptide vs Smurf1 WW1-WW2 Arg243Ala; type: binding, human
Smurf1 WW1-WW2 [13] = target: T3, Smurf1 WW1-WW2; assay: IM-MS, complexes of Smurf1 WW1-WW2 with Smad7 peptide; type: binding; details: protein concentrations used in ITC (30–50 μM)
Smurf1 WW1-WW2 pair = assay: NMR, Smad7 peptide binding to Smurf1; design: species or system human; details: triple resonance NMR; 285 K/298 K
Nedd4L WW2-WW3 pair = assay: ITC, Smad7 peptide vs Nedd4L WW2-WW3 pair; type: binding, human
[14] = target: Smurf1 WW2 domain Arg295Glu (Homo sapiens, UniProt Q9HCE7, R321E); assay: ITC, Smad7 peptide vs Smurf1 WW2 Arg295Glu; type: binding
Smurf2 WW2-WW3 [15] = target: T2, Smurf2 WW2-WW3; assay: ITC, Smad7 peptide vs Smurf2 WW2-WW3 pair; type: binding
Summary of the method: as §2

[16] = target: Nedd4L WW2 domain Lys378/Arg380 to Glu (Homo sapiens, UniProt Q96PU5, K398E/R400E); assay: ITC, Smad7 peptide vs Nedd4L WW2 double mutant; type: binding
Smurf2 WW3 domain R312E = Smurf2 WW3 domain R312E (Homo sapiens, UniProt Q9HAU4, R312E); assay: ITC, Smad7 peptide vs Smurf2 WW3 R312E; type: binding
HA-YAP = assay: Immunoprecipitation of Smad7 with HA-YAP in HEK293T cells; type: cell-based, human; details: full-length Smad7 wild type or variants with HA-YAP
Summary of the method: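 HEK293T cells were transfected with epitope-tagged constructs (HA-YAP with full-length Smad7 wild type or variants) and treated where indicated with TGF-β1 at 100 pM. Lysates were immunoprecipitated with anti-Flag antibody, then immunoblotted with antibodies against the tags.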

Chain of YAP WW1-WW2 pair (P46937 163-266 limits assumed): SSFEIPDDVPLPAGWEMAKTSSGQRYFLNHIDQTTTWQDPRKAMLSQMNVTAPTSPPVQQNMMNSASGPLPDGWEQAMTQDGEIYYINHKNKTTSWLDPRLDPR
T2 sequence (Q9HAU4 250-333 limits assumed): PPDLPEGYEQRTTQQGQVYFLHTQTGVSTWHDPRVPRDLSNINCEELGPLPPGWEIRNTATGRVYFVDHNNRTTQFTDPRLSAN
Chain of YAP WW1 domain (P46937 163-206): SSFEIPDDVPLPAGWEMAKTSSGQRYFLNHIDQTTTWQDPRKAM
Chain of Smurf1 WW2 domain Arg295Glu (Q9HCE7 303-340 R321E limits assumed): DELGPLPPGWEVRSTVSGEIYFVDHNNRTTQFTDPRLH
Chain of Nedd4L WW2 domain Lys378/Arg380 to Glu (Q96PU5 384-423 K398E/R400E): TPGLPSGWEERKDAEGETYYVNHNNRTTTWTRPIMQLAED
Chain of Nedd4L WW2 domain Lys378Glu (Q96PU5 384-423 K398E): as the sequence (Q96PU5 384-423 K398E/R400E) above, with E17R counted along it
Chain of Nedd4L WW2 domain Arg380Glu (Q96PU5 384-423 R400E): as the sequence (Q96PU5 384-423 K398E/R400E) above, with E15K counted along it
Chain of Smurf2 WW3 domain R312E (Q9HAU4 297-333 R312E limits assumed): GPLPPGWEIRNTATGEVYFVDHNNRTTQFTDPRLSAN

Ac-ELESPPPPYSRYPMD-NH2 [Smad7 peptide]
Kd (YAP WW1-WW2 pair): 9.8 ± 0.9 µM
affinity, WW1-WW2 pair versus independent WW1 (YAP WW1-WW2 pair; ITC): binds slightly worse than the isolated WW1
stoichiometry N (YAP WW1-WW2 pair; ITC, 15°C): 1
dimer population in the presence of peptide (Smurf1 WW2 [1]): reduced
reduction of affinity (Smurf1 WW1-WW2 Gln249Glu): 3 fold
dissociation constants [2]: in the μM range
reduction of affinity (Smurf1 WW1-WW2 Arg243Glu): 10 fold
dimer population in the presence of peptide (Smurf1 WW1 [3]): unaffected
Kd [4]: 15.4 ± 3.5 µM
effect of domain pairs on affinity ([5]; in vitro, versus single domains): does not increase the affinity in vitro
dissociation constants ([5]; three possible WW-WW pairs, values shown in Figure 1B only): in the μM range
peptide affinity [6]: close to those of the single domains
affinity (Smurf1 WW1 [7]): very low affinity
species detected (Smurf2 WW2-WW3 [8]): dimers with one or with two bound ligands and trimers
Kd [9]: 23.5 ± 1.5 µM
reduction of affinity [10]: 3 fold
stoichiometry (Smurf1 WW1-WW2 [11]; ITC, 15 °C, Tris buffer): 0.7
stoichiometry (Smurf1 WW1-WW2 [11]; ITC, all temperatures): < 1
Kd (Smurf1 WW1-WW2 [11]; affinity (KD), ITC, 15 °C, Tris buffer (Figure 1C), at least three times, two protein expression batches): 1.7 ± 0.3 µM
affinity increase due to the WW domain pair (Smurf1 WW1-WW2 [11]; pair versus Smurf1 WW2 at a given temperature): about 2 fold
dissociation constant relative to WW1 (YAP WW2): 9 fold
affinity (Smurf2 WW2): very low affinity
preferred WW domain (Nedd4L WW domains): preferentially uses WW2
WW domain used for interaction (Smurf2): the WW3 for Smurf2
Kd (Smurf1 WW2 [12]): 4.1 ± 0.6 µM
stoichiometry (Smurf1 WW2 [12]; ITC, independent WW2, 15 °C, Tris buffer): 1
Kd (YAP WW1 domain): 6.9 ± 0.28 µM
preferred WW domain (YAP WW1 domain; ITC, 15°C): YAP WW1 domain preferentially binds
reduction of affinity (Smurf1 WW1-WW2 Arg243Ala): 3 fold
species detected (Smurf1 WW1-WW2 [13]): monomeric complexes, protein dimers bound to only one ligand, dimers bound to two ligands and higher order species; also recorded: dimers with one or with two bound ligands and trimers
WW domain used for interaction (Smurf1 WW1-WW2 pair): using the WW2 domain
stoichiometry (peptide per protein) (Nedd4L WW2-WW3 pair): two equivalents of peptide per protein
Kd [14]: 48.6 ± 6.4 µM
decrease of binding affinity ([14]; R295E versus wild type): approximately 8 fold
stoichiometry (Smurf2 WW2-WW3 [15]; ITC, all temperatures): < 1
Kd (Smurf2 WW2-WW3 [15]; affinity (KD), ITC, 15 °C): 1.7 ± 0.3 µM
affinity increase due to the WW domain pair (Smurf2 WW2-WW3 [15]; pair versus Smurf2 WW3 at a given temperature): about 2 fold
Kd [16]: 27.3 ± 2.2 µM
Kd (Smurf2 WW3 domain R312E): 34.2 ± 1.6 µM

Smad7: full-length protein Smad7 (wild type), flag epitope-tagged, expressed in HEK293T
binding to HA-YAP in immunoprecipitation (HA-YAP): binding is observed
